The list is not random: actives were taken first. Their share in the collection is about 12%.
Rad51 HR inh: human RAD51 strand exchange inhibitors, primary screen, biochemical, fluorescence | hit rate 0.085% among 200,000 | AID 1385, 2008 | DNA repair protein RAD51 homolog 1 (Homo sapiens), Q06609 | hRad51 DNA strand exchange, fluorescence dequenching | inhibition, % at 10 µM;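 active means inhibition above 40% at the single screening dose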;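 further: 0% = DMSO control wells and 100% = blanks with heterologous ssDNA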
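System: hRad51 filaments on single-stranded DNA; reagent: Fluorescein- and BHQ1-tagged 47-mer duplex; compound dosing: one concentration, 10 µM final; timing: filaments 15 min 37 °C, then compound 30 min; measured by: fluorescein emission 520 nm, excitation 485 nm; benchmarks: per-plate controls and blanks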
PKD1 inh: inhibitors of human PKD1 kinase, biochemical, fluorescence polarization | Serine/threonine-protein kinase D1 (Homo sapiens), Q15139 | PKD1 kinase fluorescence polarization assay | inhibition, % (no concentration beside the values) | hit rate 0.056% among 200,000
Target sequence (Q15139 whole entry, looked up): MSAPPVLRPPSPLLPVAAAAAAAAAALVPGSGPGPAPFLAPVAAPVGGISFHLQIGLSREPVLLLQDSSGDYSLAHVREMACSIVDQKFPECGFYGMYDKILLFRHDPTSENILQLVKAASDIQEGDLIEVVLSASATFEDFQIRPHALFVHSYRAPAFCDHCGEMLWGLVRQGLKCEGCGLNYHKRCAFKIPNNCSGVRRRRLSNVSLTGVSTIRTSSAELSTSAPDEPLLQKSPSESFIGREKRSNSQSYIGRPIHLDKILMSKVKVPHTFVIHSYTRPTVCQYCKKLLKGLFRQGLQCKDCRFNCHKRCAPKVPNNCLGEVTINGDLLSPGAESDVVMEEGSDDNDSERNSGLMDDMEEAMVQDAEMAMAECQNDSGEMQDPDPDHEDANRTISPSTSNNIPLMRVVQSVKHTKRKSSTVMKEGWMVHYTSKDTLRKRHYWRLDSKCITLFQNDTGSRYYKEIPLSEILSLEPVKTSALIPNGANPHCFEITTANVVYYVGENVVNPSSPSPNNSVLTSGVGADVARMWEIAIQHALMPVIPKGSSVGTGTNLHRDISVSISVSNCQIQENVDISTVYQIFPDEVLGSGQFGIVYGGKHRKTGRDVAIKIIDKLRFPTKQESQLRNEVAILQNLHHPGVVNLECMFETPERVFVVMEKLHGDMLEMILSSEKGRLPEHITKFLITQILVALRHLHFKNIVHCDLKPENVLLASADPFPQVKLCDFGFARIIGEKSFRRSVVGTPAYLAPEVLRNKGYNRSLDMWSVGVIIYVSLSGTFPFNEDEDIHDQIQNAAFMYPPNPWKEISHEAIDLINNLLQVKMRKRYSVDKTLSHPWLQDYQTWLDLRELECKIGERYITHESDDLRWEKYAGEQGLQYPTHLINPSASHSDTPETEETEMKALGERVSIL
Lmaj promast: Leishmania major promastigote growth inhibition, primary screen | Leishmania major promastigotes, resazurin fluorescence viability | inhibition, % at 10 µM | hit rate 9% among 200,000 | AID 1063, 2008;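 further: promastigotes grown with compound for 44 hours at 28 °C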
Arbovirus anti: antivirals against arbovirus infection, primary screen, cell-based, full library, 10K replicate subset | arbovirus infection cell-based antiviral screen | inhibition, % at 10 µM | hit rate 0.37% among 200,000; in the data active means inhibition above about 30%
CHOP inh: inhibitors of CHOP promoter induction, primary screen, cell-based, unfolded protein response, luciferase reporter; CHO-K1 CHOP-promoter luciferase, tunicamycin-induced, 15-18 h; inhibition, % at 10 µM; hit rate 3.8% among 220,000;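 active means compounds that reduced the stress-induced luciferase reporter signal by more than about 70% of percent inhibition, limit read from the data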;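 further: 0% = tunicamycin plus vehicle and 100% = wells without tunicamycin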
Wee1 degr inh: Wee1 degradation inhibitors, primary screen, cell-based, HeLa, Wee1K328M-luciferase, luminescence | Wee1-like protein kinase (Homo sapiens), P30291 | HeLa Luc-Wee1K328M stability; 100% = proteasome inhibitor MG132 effect | reporter increase, % at 5 µM | hit rate 1.2% among 220,000;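 active means activation above the mean of all tested compounds plus 3 SD, set per screening run, cut at about 8.8% in these data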;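 further: cells exposed to compound for 20 h before luminescence read; 0% = DMSO alone and 100% = MG132 at 30 µM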
* marks the source's active call; other numbers are inactive results; nt = no result shown. Unless noted, no stated cut-off is given here; in the data, active means inhibition above about 50%; inactive means the rest.

SMILES | Rad51 HR inh | PKD1 inh | Lmaj promast | Arbovirus anti | CHOP inh | Wee1 degr inh
Cc1nc(N2CCCCC2)c(C#N)c(C)c1[N+](=O)[O-] | 7 | -1 | -5 | 13 | 74* | 3
CCCCC[n+]1ccn(-c2nc3ccccc3nc2[N-]S(=O)(=O)c2ccc(C)cc2)c1 | -4 | -8 | 100* | -4 | 12 | 0
CC(=O)N1CCN(c2ccccc2NC(=O)COc2ccc(Br)cc2)CC1 | -5 | -15 | 26 | 0 | -1 | 0
COc1ccc(S(=O)(=O)N2CCc3ccccc32)cc1C(=O)NCCc1ccccn1 | 21 | 2 | 5 | 7 | 16 | -4
O=c1c2nnn(-c3ccc(Br)cc3)c2ncn1Cc1ccccn1 | 5 | 1 | -10 | 10 | 3 | 7
Cc1ccc(S(=O)(=O)NC(C(=O)Oc2ccc3ccc(=O)oc3c2)c2ccccc2)cc1 (stereo unspecified) | -6 | 2 | -4 | 17 | 22 | 3
CCCOc1ccc2oc(=O)c3c(c2c1)CCCN3C(=O)CN(C)Cc1ccccc1 | 2 | -5 | 58* | -19 | 35 | 1
O=C(O)c1cccc(Nc2nc(C(F)(F)F)nc3ccccc23)c1 | 2 | 0 | 1 | 2 | 15 | -2
COC(=O)N/N=C/c1ccc([N+](=O)[O-])s1 | -11 | -2 | 69* | -20 | -57 | 0
O=c1c(C/C=C/c2ccccc2)c(O)ccn1Cc1cccc(Cl)c1 | -31 | -8 | -4 | 24 | 19 | 11*
COc1ccc(-c2n[nH]c(C)c2-c2ccc(Cl)cc2)c(O)c1OC | 5 | -2 | 18 | -11 | 90* | 0
NCCNc1ccc([N+](=O)[O-])c(Sc2nc3ccccc3[nH]2)c1 | 7 | -7 | -5 | 6 | 18 | -1
CCOc1ccc2nc(C)cc(Nc3cccc([N+](=O)[O-])c3)c2c1 | 7 | -9 | 100* | -42 | 44 | -1
Cc1cccc2sc(NS(C)(=O)=O)nc12 | -4 | 1 | -4 | 15 | 4 | -4
CC1(C)COC(c2ccc(F)c([N+](=O)[O-])c2)=N1 | 2 | 0 | 4 | -5 | 31 | 1
O=C(NCc1cccnc1)c1cccc(NC(=O)c2ccco2)c1 | nt | -3 | 77* | -5 | 11 | -2
COc1ccc(-c2noc(Cc3ccc(Cl)cc3)n2)cc1OC | -1 | 3 | 10 | -30 | 86* | 3
CN(Cc1ccc2nonc2c1)Cc1nc(CC2CC2)no1 | nt | 1 | -2 | 2 | -2 | -1
COc1ccc(N(CC(=O)N/N=C/c2ccco2)S(=O)(=O)c2ccccc2)cc1Cl | 12 | nt | nt | nt | 31 | 5
S=C(Nc1cccc(Cl)c1)N(CCCN1CCCC1)Cc1cccn1Cc1ccc(Cl)cc1 | -6 | 2 | 100* | -34 | 14 | 6
Cc1ccc(C(=O)COC(=O)C2CC(=O)N(c3nc(-c4ccccc4)cs3)C2)cc1 (stereo unspecified) | 2 | -9 | -5 | 7 | 10 | 0
CN(C)S(=O)(=O)c1cccc(N2C(=O)CC3(CCCCC3)CC2=O)c1 | nt | 0 | 0 | 0 | 3 | 3
CN(C)c1ccc(N=Nc2ccccc2C(=O)OCC(=O)NCC2CCCCC2)cc1 | 13 | 7 | 97* | -18 | 36 | -2
C/C(N)=C(/C#N)C(=O)COC(=O)CNS(=O)(=O)c1c(F)cccc1F | -37 | 0 | 1 | -3 | -14 | -3
Cc1cccc(-c2nc(NCCCN3CCOCC3)c3ccccc3n2)c1 | 1 | -5 | 100* | -22 | 23 | -2
SMILES | Rad51 HR inh | PKD1 inh | Lmaj promast | Arbovirus anti | CHOP inh | Wee1 degr inh
COc1ccc(-n2cc(CNC3CCN(C)CC3)c(-c3cccc(F)c3)n2)cc1 | nt | 4 | 100* | -31 | -33 | -1
O=C(Nc1ccnc(-c2ccncc2)n1)c1ccc(Cl)cc1 | -1 | -4 | 3 | 0 | 8 | -2
O=C(N/N=C/c1cc(Br)ccc1O)C(=O)Nc1ccccc1OC(F)(F)C(F)F | nt | -1 | 99* | -29 | 77* | -1
O=C(COc1ccccc1[N+](=O)[O-])N/N=C/C=C/c1ccco1 | nt | -11 | -8 | 4 | -21 | -1
CCS(=O)(=O)N1CCN(c2ccccn2)CC1 | 3 | 0 | 92* | 8 | -2 | 2
O=C(Nc1ccc(F)c(Cl)c1)C1CC(=O)n2c(nc3ccccc32)N1 (stereo unspecified) | 0 | -2 | 2 | 1 | 76* | -1
COC(=O)C(Cc1csc2ccc(Cl)cc12)NC(=O)c1ccc(Cl)cc1 (stereo unspecified) | -8 | nt | nt | nt | -14 | 6
COc1ccc(NC(=O)CNc2ccc(C#N)cc2)cc1 | 12 | -2 | 5 | 4 | -1 | -1
O=C(Nc1sc2c(c1C(=O)c1ccc(Cl)cc1)CCCC2)c1cccnc1 | -3 | 5 | 9 | -23 | 79* | -2
CCCC(=O)Nc1nc(-c2ccc(Cl)s2)cs1 | 6 | -3 | 0 | 14 | 29 | 5
COc1ccc(-c2nnc(SCc3nc4ccccc4s3)n2C(C)C)cc1 | -9 | -1 | 84* | 20 | 18 | -1
CC1=CC(=C(C#N)C#N)c2ccccc2N1C | -278 | -4 | 99* | 6 | 22 | -2
CC1Cc2ccccc2N1C(=O)Cn1c(=O)oc2cc(S(=O)(=O)N3CCCCC3)ccc21 (stereo unspecified) | 5 | -18 | 100* | -11 | 41 | 4
CCCCn1nnc(NC(=O)Cc2ccc(Cl)cc2)n1 | 1 | 7 | -4 | -4 | 10 | 4
O=C(Nc1nc2ccccc2s1)C1c2ccccc2Oc2ccccc21 | -14 | 9 | 22 | -18 | 85* | -4
Cc1ccc(NC(=O)c2cnc(N3CCN(c4ccccn4)CC3)c3ccccc23)c(Br)c1 | -2 | -8 | 26 | -4 | 69 | 3
Cc1cc(C)c2nc(NNC(=O)c3ccc(S(=O)(=O)N4CCc5ccccc5C4)cc3)sc2c1 | -1 | -4 | 99* | -33 | 44 | -1

Compound activity: PubChem, several laboratories
